Compound activity from PubChem BioAssay.
PfM18AAP inh: blocks P. falciparum M18 aspartyl aminopeptidase | recombinant PfM18AAP, H-Glu-NHMec fluorogenic cleavage | AID 1822 | 290,000 tested, 1.2% active | inhibition, % at 7.35 µM;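 active = inhibition above the campaign mean inhibition over all tested compounds plus 3 SD, cut at about 28% in these data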
UPR XBP1 act: activators of adaptive arm of unfolded protein response (XBP1). 330,000 tested, 0.33% active. activation, % at 20 µM. CHO-XBP1 luciferase reporter, IRE1-XBP1 UPR activation, luminescence; percent of tunicamycin response, DMSO as zero;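 active = versus positive control, 20 µM dose yields 30% or more activation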
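Assay system: CHO-XBP1 luciferase reporter cells; Schedule: 6 h treatment, 37 °C; Detection: glow luminescence from Steady-Glo reagent; Benchmarks: high control tunicamycin 10 µg/mL final, low control DMSO vehicle only.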
p97 ATPase inh: inhibitors of human p97 ATPase | 220,000 tested, 0.42% active | AID 1481 | P55072 | recombinant p97 ATPase, Kinase-Glo ATP luminescence, 3 h | inhibition, % at 8 µM; in the data active = inhibition above about 15%
Target sequence (P55072 whole entry, looked up): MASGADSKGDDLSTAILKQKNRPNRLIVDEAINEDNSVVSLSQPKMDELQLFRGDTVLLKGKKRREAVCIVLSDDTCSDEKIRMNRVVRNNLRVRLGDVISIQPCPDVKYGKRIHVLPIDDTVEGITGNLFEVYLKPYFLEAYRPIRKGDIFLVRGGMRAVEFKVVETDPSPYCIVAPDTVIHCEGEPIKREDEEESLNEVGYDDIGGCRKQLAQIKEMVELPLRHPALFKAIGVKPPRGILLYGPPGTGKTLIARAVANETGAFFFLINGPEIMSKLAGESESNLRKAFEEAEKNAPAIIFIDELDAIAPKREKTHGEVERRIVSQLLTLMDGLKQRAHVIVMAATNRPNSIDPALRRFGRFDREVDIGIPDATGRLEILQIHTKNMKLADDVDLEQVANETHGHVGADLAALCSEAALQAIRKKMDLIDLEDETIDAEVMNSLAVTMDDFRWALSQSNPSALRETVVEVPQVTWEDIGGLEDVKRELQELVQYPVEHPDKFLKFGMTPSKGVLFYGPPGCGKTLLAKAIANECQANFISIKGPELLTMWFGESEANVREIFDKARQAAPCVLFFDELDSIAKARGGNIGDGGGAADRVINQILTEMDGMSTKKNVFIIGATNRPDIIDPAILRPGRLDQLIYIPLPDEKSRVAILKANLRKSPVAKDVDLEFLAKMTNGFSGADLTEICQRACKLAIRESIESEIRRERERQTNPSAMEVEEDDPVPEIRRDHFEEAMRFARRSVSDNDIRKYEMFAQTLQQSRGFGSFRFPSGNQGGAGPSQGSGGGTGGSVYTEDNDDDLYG
CHOP UPR activ: apoptotic UPR (CHOP) activation; 330,000 tested, 0.34% active; CHO-CHOP luciferase reporter, luminescence; percent of tunicamycin response over DMSO baseline; activation, % at 10 µM; AID 449763;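 active = at 10 µM dose, activation of 40% or more, normalized to positive control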
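Material: CHO-CHOP cells, stable luciferase reporter of PERK-eIF2a-CHOP signalling; quantity: 500 reporter cells seeded per well; buffer or medium: F12 medium containing 10% fetal bovine serum; compound: one dose, 10 µM in 0.5% DMSO; incubation: 6 h compound treatment, 37 °C; measured by: Steady-Glo luciferase luminescence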
NS3 helicase inh: HCV NS3 helicase inhibition; NS3 helicase DNA unwinding, Cy5 molecular beacon fluorescence; inhibition, % at 10.9 µM; 290,000 tested, 0.56% active;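 active = inhibition above the mean of all tested compounds plus 3 SD, set per campaign, cut at about 35% in these data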
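Control set: DMSO versus 110 µM thioflavine S; Material: NS3 helicase fragment of HCV; Measured by: Cy5 fluorescence at 0 and 60 min, beacon hairpin quenching; Read-out basis: percent inhibition from t60/t0 fluorescence ratio; Times: reaction time 60 min, 25 °C; Repeats: single replicate; Compound dosing: single dose, 10.9 µM nominal final, DMSO 0.8% final.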
CHOP inhibitor: inhibitors of CHOP induction in ER stress response. CHO-K1 CHOP-promoter luciferase, tunicamycin-induced, 15-18 h. inhibition, % at 10 µM. AID 2732. 220,000 tested, 3.8% active;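 active = compounds that reduced the stress-induced luciferase reporter signal by more than about 70% of percent inhibition, limit read from the data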
Large screens that a line does not name were inactive. Hits are enriched below; roughly 4.5% of the tested compounds scored in any of these assays.

COc1ccc(-n2nnnc2CNC(=O)C(=O)c2c[nH]c3ccccc23)cc1	none (no result: PfM18AAP inh, p97 ATPase inh, NS3 helicase inh, CHOP inhibitor)
Cc1ccc(C(=O)CSc2ncn[nH]2)cc1	none
CCc1ccc(C(=O)Cn2ncc(Cl)c(Cl)c2=O)cc1	none
COc1ccc(NC(=O)/C(Cl)=C(/Cl)S(=O)(=O)Cc2ccccc2)cn1	none (no result: UPR XBP1 act, CHOP UPR activ, CHOP inhibitor)
CN1CCN(c2ccccc2NC(=O)c2cccc(OCc3ccccc3)c2)CC1	CHOP inhibitor 78
CC1=NN(C(=O)c2ccoc2C)C(O)(C(F)(F)F)C1 (stereo unspecified)	none
CC(=O)Oc1ccc(N2C(=O)C3C4C=CC(CO)(O4)C3C2=O)cc1 (stereo unspecified)	none
Fc1ccc(-c2nnc(-c3ccc(Cl)cc3Cl)o2)cc1	CHOP inhibitor 80
COc1ccc2nc(NC(=O)c3sc4nc(C)cc(C)c4c3N)sc2c1	CHOP inhibitor 74
Cc1ccccc1OCCCCn1cnc2ccccc21	CHOP inhibitor 72
COc1ccc(NC(=O)COC(=O)C2CCN(S(=O)(=O)c3cccs3)CC2)cc1OC	none (no result: PfM18AAP inh, p97 ATPase inh, NS3 helicase inh, CHOP inhibitor)
O=C(Nc1nnc(COc2ccccc2)s1)C1CCN(S(=O)(=O)c2ccc(Cl)cc2)CC1	CHOP inhibitor 80
CCc1nc(N)c(C#N)c(-c2ccc(F)cc2)c1C	none
CCN(CC)c1nc(C#N)cc(-c2ccc(OC)cc2)n1	none (no result: CHOP inhibitor)
O=S(=O)(c1ccc(Cl)s1)N1CCN(Cc2ccccc2)CC1	CHOP inhibitor 81
COC(=O)C1CCN(C(=O)COC(=O)c2cc(-c3ccccc3)nc3ccc(OC)cc23)CC1	none (no result: PfM18AAP inh, p97 ATPase inh, NS3 helicase inh, CHOP inhibitor)
CC1=C/C(=N\OS(=O)(=O)c2ccccc2)C(C(C)C)=CC1=O	none (no result: UPR XBP1 act, CHOP UPR activ)
COc1ccccc1CNC(=S)Nc1ccc(F)cc1	none (no result: p97 ATPase inh, CHOP inhibitor)
O=c1[nH]c2cc3c(cc2cc1C(c1nnnn1Cc1ccccc1)N1CCN2CCCC2C1)OCCO3 (stereo unspecified)	none
Cc1cc(NS(=O)(=O)c2ccc(NC(=O)C(c3ccccc3)c3ccccc3)cc2)no1	CHOP inhibitor 91
Cc1nc2cc(-c3cccc(F)c3)nn2c(C)c1CCC(=O)N1CCN(c2ccccn2)CC1	none (no result: PfM18AAP inh, p97 ATPase inh, NS3 helicase inh)
Fc1ccc2[nH]c3c(N4CCc5ccccc5C4)ncnc3c2c1	CHOP inhibitor 73
CCn1c(COc2ccc(C)cc2)nnc1SCC(=O)NCc1ccco1	none
C=CCN1C(=O)/C(=C2/Sc3ccc(OC)cc3N2C)SC1=Nc1ccccc1	CHOP inhibitor 74.1
CCOc1ccc(-n2c3nc4ccccc4nc3c3c(=O)n(Cc4ccco4)cnc32)cc1	none (no result: UPR XBP1 act, CHOP UPR activ, CHOP inhibitor)
Cc1nc(C)n(CCNS(=O)(=O)c2ccc(C)c(C)c2)n1	none (no result: p97 ATPase inh, CHOP inhibitor)
CCc1nc(N2CCCCC2C)c2oc3ccccc3c2n1 (stereo unspecified)	none
C/C=C/CSc1nc2c(c(=O)[nH]c(=O)n2C)n1Cc1ccc(C)cc1	CHOP inhibitor 86
CCCOc1ccc(-c2nnn(CC(=O)c3c[nH]c4ccccc34)n2)cc1	CHOP inhibitor 84.7
N#CC(C#N)=C1C=CC=CN1/C(=C\c1ccco1)C(=O)c1ccc(-c2ccccc2)cc1	CHOP inhibitor 107.0 (no result: UPR XBP1 act, CHOP UPR activ)
Cc1cccc(OCC(=O)Nc2ccc3c(C)cc(=O)oc3c2)c1	CHOP inhibitor 92
Brc1ccc2[nH]c3c(N4CCc5ccccc5C4)ncnc3c2c1	none
Cn1c(-c2cccc(F)c2)nc2c1c(=O)[nH]c(=O)n2Cc1ccccc1	none (no result: p97 ATPase inh, CHOP inhibitor)
COc1ccccc1N/C(N)=N/c1nc(CSc2nc3ccccc3s2)cc(=O)[nH]1	CHOP inhibitor 93.6
Cc1ccc(C(c2sc3ncnn3c2O)N2CC(C)CC(C)C2)cc1 (stereo unspecified)	PfM18AAP inh 30
CC(C)c1nc(N2CCN(C(=O)c3ccccc3)CC2)c(C#N)c2c1COC(C)(C)C2	CHOP inhibitor 91.0
O=[N+]([O-])c1ccc(N/N=C/c2cccc(O)c2)cc1	PfM18AAP inh 28 (no result: p97 ATPase inh, CHOP inhibitor)
Cc1cccc(-c2nnc(NC(=O)c3ccc(Cl)cc3)o2)c1	CHOP inhibitor 79
CC(=O)c1ccc(N(CC(=O)NC2CCS(=O)(=O)C2)S(=O)(=O)c2ccc(Cl)cc2)cc1 (stereo unspecified)	none (no result: PfM18AAP inh, p97 ATPase inh, NS3 helicase inh, CHOP inhibitor)
Cc1ccc(COc2ccccc2C(=S)N2CCCC2)cc1	PfM18AAP inh 28
Cc1cc(C(=O)COC(=O)c2cccnc2Cl)c(C)n1CC1CCCO1 (stereo unspecified)	CHOP inhibitor 80
CCOC(=O)N1CCN(c2nc(C)cc(C(F)(F)F)n2)CC1	CHOP inhibitor 71
O=C(Nc1ccc(S(=O)(=O)NCc2ccccc2)cc1)c1ccc(Br)o1	none
COc1ccccc1C(=O)Nc1ccc(N2CCN(C(C)=O)CC2)cc1	CHOP inhibitor 77
COc1ccc(NC(=O)NCCCN2CCN(c3ccccc3F)CC2)cc1	none
CCCCCCc1nc2ccccc2c(=O)n1NC(=O)c1c(O)c2cccc3c2n(c1=O)CCC3	CHOP inhibitor 85 (no result: UPR XBP1 act, CHOP UPR activ)
Cc1ccc(C(=O)c2coc3cc([N+](=O)[O-])c(O)c([N+](=O)[O-])c23)cc1	PfM18AAP inh 33
CCC(=C(c1ccc(OC)cc1)c1ccc(OC)cc1)c1cn(CC(O)CN(CCO)CCO)c2ccccc12 (stereo unspecified)	CHOP inhibitor 76
CCOc1ccc(NS(=O)(=O)c2ccc(NC(=S)NC(=O)CC(C)C)cc2)cc1	CHOP inhibitor 92
Cc1ccc(-c2n[nH]c(Cc3ccccc3)n2)cc1	none (no result: p97 ATPase inh, CHOP inhibitor)
FC(F)(F)c1cc(-c2ccccc2)nc(N2CCCCCC2)n1	none
CCN(C(=O)CN1CCN(c2ccccc2O)CC1)c1c(N)n(Cc2ccccc2)c(=O)[nH]c1=O	PfM18AAP inh 28.4
CCCn1c(C)cc(C(=O)COc2ccc(C)nc2[N+](=O)[O-])c1C	none
Cc1ccc(S(=O)(=O)N2CCOCC2)cc1C(=O)Nc1ccncc1	none (no result: PfM18AAP inh, p97 ATPase inh, NS3 helicase inh, CHOP inhibitor)
O=C(Nc1cccc(C(F)(F)F)c1)N(Cc1ccc(Cl)cc1)CC(O)C(F)(F)F (stereo unspecified)	CHOP inhibitor 74.2
CCCCCC(=O)NNC(=S)NC(=O)c1ccc([N+](=O)[O-])cc1	PfM18AAP inh 31
COc1cccc(-c2nc(N)nc(SC)c2C#N)c1	none
Cc1cc(NC(=O)CN2CCN(S(=O)(=O)c3ccc(Cl)cc3)CC2)no1	none
CC(C)(C)[C@H]1COC(=O)CCC/C=C/C[C@H](CC(=O)N(CCO)Cc2ccccc2)C(=O)N1	none (no result: PfM18AAP inh, p97 ATPase inh, NS3 helicase inh, CHOP inhibitor)
CCc1nnc(NC(=O)c2c(-c3ccccc3)noc2C)s1	none (no result: p97 ATPase inh, CHOP inhibitor)
COC(=O)NNC(=S)Nc1ccc(Br)cc1	none
COc1ccc(-c2cc(=O)[nH][nH]2)cc1	none
O=C(Nc1ccc(F)cc1)Nc1nnc(Cc2ccccc2F)s1	none (no result: p97 ATPase inh, CHOP inhibitor)
CCc1nc(Nc2ccc(OC)c(OC)c2)c2nnn(Cc3ccccc3Cl)c2n1	CHOP inhibitor 91.0
CCCn1c(=O)c(C(=O)NNS(=O)(=O)c2ccc(NC(=O)OC)cc2)c(O)c2ccccc21	none (no result: p97 ATPase inh, CHOP inhibitor)
COc1ccc(-n2cc(-c3ccc(OC(F)F)cc3)[n+]3c2CCCCC3)cc1	none
Cc1cc(C(=O)COC(=O)C2COc3ccccc3O2)c(C)n1CC1CCCO1 (stereo unspecified)	CHOP inhibitor 77
COc1ccc(-c2ccc3oc(-c4ccsc4)cc(=O)c3c2)cn1	none (no result: PfM18AAP inh, p97 ATPase inh, NS3 helicase inh, CHOP inhibitor)
CCOC(=O)CSc1n[nH]c(=S)s1	p97 ATPase inh 14.5
CN(C)CCN(C)Cc1c2ccccc2c(CN(C)CCN(C)C)c2ccccc12	PfM18AAP inh 29 (no result: p97 ATPase inh, CHOP inhibitor)
